Assay results taken from ChEMBL document CHEMBL1158040, “Biological activities and 3D QSAR studies of a series of Delisea pulchra (cf. fimbriata) derived natural products” (J Nat Prod, 2006).
≈ marks a conversion by molar mass, not a printed value. Calls of active or inactive are those of the source. The rule behind the calls is not given here.

How the values were obtained:
[1] = Cytotoxicity against human BCA1 cells; format: functional; conditions: read-out: ED50 (the source's name)
HT-1080 = assay: Cytotoxicity against human HT1080 cells; format: functional; conditions: read-out: ED50 (the source's name)
Lu1 = assay: Cytotoxicity against human Lu1 cells; format: functional; conditions: read-out: ED50 (the source's name)
[2] = Cytotoxicity against human MEL-2 cells; format: functional; conditions: MEL2, read-out: ED50 (the source's name)
[3] = Cytotoxicity against human Col1 cells; format: functional; conditions: read-out: ED50 (the source's name)
KB [4] = assay: Cytotoxicity against human KB cells; format: functional; conditions: read-out: ED50 (the source's name)
KB [5] = assay: Cytotoxicity against vinblastine-sensitive human KB cells; format: functional; conditions: read-out: ED50 (the source's name)
KB [6] = assay: Cytotoxicity against vinblastine-resistant human KB cells; format: functional; conditions: read-out: ED50 (the source's name)
Outline: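 The vinblastine-resistant KB-V1 line was tested both with and without added vinblastine in the cultured tumour-cell cytotoxicity panel. Results are reported as ED50.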

P388 = assay: Cytotoxicity against mouse P388 cells; format: functional; conditions: read-out: ED50 (the source's name)
A-431 = assay: Cytotoxicity against human A431 cells; format: functional; conditions: read-out: ED50 (the source's name)
LNCaP = assay: Cytotoxicity against human LNCAP cells; format: functional; conditions: read-out: ED50 (the source's name)
ZR-75-1 = assay: Cytotoxicity against human ZR-75-1 cells; format: functional; conditions: read-out: ED50 (the source's name)
[7] = Cytotoxicity against human U373 cells; format: functional, U-373MG ATCC; conditions: U373 MG, read-out: ED50 (the source's name)
Escherichia coli [8] = assay: Antimicrobial activity against Escherichia coli at 10 ug; format: functional, organism-based
Outline: (§1)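 Direct bioautography: each compound is spotted onto TLC plates and the solvent evaporated. The test organism is then grown directly on the plate. Growth inhibition is scored at the spot as active (+) or very active (++). Where a number is given, it is the radius in mm of the inhibition zone around the spot.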

Escherichia coli [9] = assay: Antimicrobial activity against Escherichia coli at 5 ug; format: functional, organism-based; outline: as §1
Escherichia coli [10] = assay: Antimicrobial activity against Escherichia coli at 1 ug; format: functional, organism-based; outline: as §1
Escherichia coli [11] = assay: Antimicrobial activity against Escherichia coli at 0.1 ug; format: functional, organism-based; outline: as §1
Micrococcus luteus [12] = assay: Antimicrobial activity against Micrococcus luteus at 10 ug; format: functional, organism-based; outline: as §1
Micrococcus luteus [13] = assay: Antimicrobial activity against Micrococcus luteus at 5 ug; format: functional, organism-based; outline: as §1
Micrococcus luteus [14] = assay: Antimicrobial activity against Micrococcus luteus at 1 ug; format: functional, organism-based; outline: as §1
Bacillus subtilis [15] = assay: Antimicrobial activity against Bacillus subtilis at 10 ug; format: functional, organism-based; outline: as §1
Bacillus subtilis [16] = assay: Antimicrobial activity against Bacillus subtilis at 5 ug; format: functional, organism-based; outline: as §1
Bacillus subtilis [17] = assay: Antimicrobial activity against Bacillus subtilis at 1 ug; format: functional, organism-based; outline: as §1
Penicillium oxalicum [18] = assay: Antimicrobial activity against Penicillium oxalicum at 10 ug; format: functional; conditions: read-out: IZ; outline: as §1
Penicillium oxalicum [19] = assay: Antimicrobial activity against Penicillium oxalicum at 5 ug; format: functional; conditions: read-out: IZ; outline: as §1
Penicillium oxalicum [20] = assay: Antimicrobial activity against Penicillium oxalicum at 1 ug; format: functional; conditions: for zone of inhibition at 1 µg/disc: read-out: IZ; outline: as §1
Plasmodium falciparum [21] = assay: Antimalarial activity against chloroquine-sensitive Plasmodium falciparum D6 at 10 ug/ml; format: functional
[22] = Inhibition of PKC
Micrococcus luteus [23] = assay: Antimicrobial activity against Micrococcus luteus at 0.1 ug; format: functional, organism-based; outline: as §1
Bacillus subtilis [24] = assay: Antimicrobial activity against Bacillus subtilis at 0.1 ug; format: functional, organism-based; outline: as §1
Penicillium oxalicum [25] = assay: Antimicrobial activity against Penicillium oxalicum at 0.1 ug; format: functional; conditions: read-out: IZ; outline: as §1
Plasmodium falciparum [26] = assay: Antimalarial activity against chloroquine-sensitive Plasmodium falciparum D6; format: functional, organism-based
Outline: (§2)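 In vitro growth inhibition of Plasmodium falciparum clones D6 (chloroquine-sensitive) and W2 (chloroquine-resistant); IC50 reported in μg/mL.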

Plasmodium falciparum [27] = assay: Antimalarial activity against chloroquine-resistant Plasmodium falciparum W2; format: functional, organism-based; outline: as §2
[28] = Selectivity index, ratio of IC50 for human KB cells to IC50 for Plasmodium falciparum D6; format: toxicity, cell-based; conditions: KB cells versus Plasmodium falciparum D6, read-out: Ratio IC50
Outline: (§3)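 Plasmodium falciparum clones were assayed in vitro: D6 (chloroquine-sensitive) and W2 (chloroquine-resistant). IC50 is in μg/mL. The selectivity index is the ratio of the antimalarial to the cytotoxic activity.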

[29] = target: Human immunodeficiency virus type 1 reverse transcriptase (Human immunodeficiency virus 1, UniProt Q72547); assay: Inhibition of HIV1 RT at 200 uM
Outline: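 HIV-1 reverse transcriptase inhibition was measured in an ELISA-based system.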

[30] = Inhibition of TK assessed as residual activity at 200 ug/ml
Outline: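 The enzyme was tyrosine kinase p56lck, with test compounds at 200 μg/mL. The read-out is the remaining enzyme activity.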

[31] = Selectivity index, ratio of IC50 for human KB cells to IC50 for Plasmodium falciparum W2; format: toxicity, cell-based; conditions: KB cells versus Plasmodium falciparum W2, read-out: Ratio IC50; outline: as §3
Penicillium oxalicum [32] = assay: Antimicrobial activity against Penicillium oxalicum at 0.01 ug; format: functional; conditions: read-out: IZ; outline: as §1

Row | Compound | EC50 (Lu1) | EC50 (KB [4]) | EC50 (KB [5]) | EC50 (KB [6]) | EC50 (LNCaP) | EC50 (ZR-75-1) | Activity (Escherichia coli [8]) | Activity (Escherichia coli [9]) | Activity (Escherichia coli [10]) | Activity (Escherichia coli [11]) | Activity (Micrococcus luteus [12]) | Activity (Micrococcus luteus [13]) | Activity (Micrococcus luteus [14]) | Activity (Bacillus subtilis [15]) | Activity (Bacillus subtilis [16]) | Activity (Bacillus subtilis [17]) | zone of inhibition at 10 µg/disc (Penicillium oxalicum [18]) | zone of inhibition at 5 µg/disc (Penicillium oxalicum [19]) | IC50 (Plasmodium falciparum [26]) | IC50 (Plasmodium falciparum [27]) | further results
1 | CCCCCCC(=O)C(Br)=C(Br)Br | > 20 µg/mL | > 20 µg/mL | > 20 µg/mL | > 20 µg/mL | > 20 µg/mL | > 20 µg/mL | inactive | inactive | inactive | inactive | Active | Active | inactive | inactive | inactive | inactive | 10 mm | 5 mm |  |  | EC50 [1]: > 20 µg/mL; EC50 (HT-1080): > 20 µg/mL; EC50 [2]: > 20 µg/mL; EC50 [3]: > 20 µg/mL; EC50 (P388): > 5 µg/mL; EC50 (A-431): > 20 µg/mL; EC50 [7]: > 20 µg/mL; Activity (Penicillium oxalicum [20]): inactive; Activity (Plasmodium falciparum [21]): >50%; IC50 [22]: ≥ 200 µM
2 | CCC[C@@H](O)C1=C(Br)/C(=C/I)OC1=O | 1.3 µg/mL (≈ 3.49 µM) | 0.4 µg/mL (≈ 1.07 µM) | 4.1 µg/mL (≈ 11 µM) | 0.3 µg/mL (≈ 0.804 µM) | < 0.1 µg/mL | 0.3 µg/mL (≈ 0.804 µM) | Active | Active | Active | inactive | Active | Active | Active | Active | Active | inactive | 20 mm | 18 mm | 6.8 µg/mL (≈ 18.2 µM) | > 10 µg/mL | Activity (Micrococcus luteus [23]): inactive; Activity (Bacillus subtilis [24]): inactive; zone of inhibition at 1 µg/disc (Penicillium oxalicum [20]): 12 mm; zone of inhibition at 0.1 µg/disc (Penicillium oxalicum [25]): 4 mm; selectivity ratio [28]: < 1; IC50 [29]: 700 µM; Activity [30]: 4.2%
3 | CCCCC1=C(Br)/C(=C/Br)OC1=O | > 20 µg/mL | > 20 µg/mL | > 20 µg/mL | > 20 µg/mL | 7.3 µg/mL (≈ 23.5 µM) | 10.2 µg/mL (≈ 32.9 µM) | Active | inactive | inactive | inactive | Active | Active | Active | Active | inactive | inactive | 3 mm | 3 mm |  |  | EC50 [1]: 9.8 µg/mL (≈ 31.6 µM); EC50 (HT-1080): 2.2 µg/mL (≈ 7.1 µM); EC50 [2]: 5.3 µg/mL (≈ 17.1 µM); EC50 [3]: > 20 µg/mL; EC50 (P388): > 5 µg/mL; EC50 (A-431): > 20 µg/mL; EC50 [7]: 10 µg/mL (≈ 32.3 µM); Activity (Micrococcus luteus [23]): inactive; Activity (Penicillium oxalicum [20]): inactive; Activity (Plasmodium falciparum [21]): >50%
4 | C[C@@H]1CC[C@H]2[C@@H](C)C(=O)O[C@@H]3O[C@@]4(C)CC[C@@H]1[C@]32OO4 [ARTEMISININ] |  | > 20 µg/mL |  |  |  |  |  |  |  |  |  |  |  |  |  |  |  |  | 0.001 µg/mL (≈ 0.00354 µM) | 0.006 µg/mL (≈ 0.0213 µM) | selectivity ratio [28]: > 18200; selectivity ratio [31]: > 3280
5 | C=C[C@H]1CN2CC[C@H]1C[C@H]2[C@H](O)c1ccnc2ccc(OC)cc12 [QUININE] |  | > 20 µg/mL |  |  |  |  |  |  |  |  |  |  |  |  |  |  |  |  | 0.011 µg/mL (≈ 0.0339 µM) | 0.029 µg/mL (≈ 0.0894 µM) | selectivity ratio [28]: > 1830; selectivity ratio [31]: > 700
6 | CCC[C@@H](OC(C)=O)C1=C(Br)C(=C(Br)Br)OC1=O | 1.1 µg/mL (≈ 2.46 µM) | 0.3 µg/mL (≈ 0.671 µM) | 0.5 µg/mL (≈ 1.12 µM) | 3.5 µg/mL (≈ 7.83 µM) | 2.1 µg/mL (≈ 4.7 µM) | < 0.1 µg/mL | Active | Active | inactive | inactive | Active | Active | Active | Active | Active | Active | 12 mm | 14 mm | 2.2 µg/mL (≈ 4.92 µM) | 9.1 µg/mL (≈ 20.4 µM) | Activity (Micrococcus luteus [23]): Active; zone of inhibition at 1 µg/disc (Penicillium oxalicum [20]): 10 mm; zone of inhibition at 0.1 µg/disc (Penicillium oxalicum [25]): 6 mm; selectivity ratio [28]: < 1; selectivity ratio [31]: < 1; IC50 [29]: 700 µM; Activity [30]: 1.9%; zone of inhibition at 0.01 µg/disc (Penicillium oxalicum [32]): 3 mm
